From ChEMBL document CHEMBL3526056, “Characterization of in vitro glucuronidation clearance of a range of drugs in human kidney microsomes: comparison with liver and intestinal glucuronidation and impact of albumin” (Drug Metab Dispos, 2012)

Key:
[1] = Ratio of unbound intrinsic glucuronidation clearance in human kidney microsomes in presence of 1% bovine serum albumin to unbound intrinsic glucuronidation clearance in human kidney microsomes in absence of bovine serum albumin; assay type: ADME, microsome
Outline: (§1)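 Unbound intrinsic glucuronidation clearance measured by parent-drug depletion in intestinal or kidney microsomes, once with 1% BSA and once without, under otherwise matched conditions (1 μM drug, pH 7.1 phosphate, 5 mM cofactor, 37°C). Each value was corrected for fu,inc. The ratio is the mean clearance with BSA over the mean without.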

[2] = Unbound intrinsic glucuronidation clearance in human kidney microsomes at 1 uM after 30 to 60 mins by LC-MS/MS analysis in presence of UDP-glucuronosyltransferase and 1% bovine serum albumin; assay type: ADME, microsome
[3] = molecular target: T1, UDP-glucuronosyltransferase 1A9 (Homo sapiens, UniProt O60656); assay: Drug metabolism in human liver microsomes assessed as UGT1A9-mediated unbound intrinsic glucuronidation clearance at 1 uM after 30 to 60 mins by LC-MS/MS analysis; assay type: ADME
T1 sequence (O60656 whole entry): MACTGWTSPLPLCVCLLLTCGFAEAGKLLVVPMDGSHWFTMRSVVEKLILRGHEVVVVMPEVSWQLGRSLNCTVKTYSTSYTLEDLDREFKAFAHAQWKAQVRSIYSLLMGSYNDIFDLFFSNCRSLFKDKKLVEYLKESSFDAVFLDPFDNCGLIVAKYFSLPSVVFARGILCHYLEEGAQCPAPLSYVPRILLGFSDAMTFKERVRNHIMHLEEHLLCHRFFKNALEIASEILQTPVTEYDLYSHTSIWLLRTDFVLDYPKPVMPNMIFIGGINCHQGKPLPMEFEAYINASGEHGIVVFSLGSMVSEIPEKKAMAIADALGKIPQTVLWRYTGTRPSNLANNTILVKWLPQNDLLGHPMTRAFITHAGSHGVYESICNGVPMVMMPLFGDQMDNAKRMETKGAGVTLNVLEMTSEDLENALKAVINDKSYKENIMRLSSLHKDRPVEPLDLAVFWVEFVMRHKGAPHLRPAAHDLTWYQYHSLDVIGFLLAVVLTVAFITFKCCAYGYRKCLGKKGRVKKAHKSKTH

[4] = Drug metabolism in human intestinal microsomes assessed as UGT1A8/2B7-mediated unbound intrinsic glucuronidation clearance at 1 uM after 30 to 60 mins by LC-MS/MS analysis in presence of 2% bovine serum albumin; assay type: ADME, Intestine
[5] = Unbound intrinsic glucuronidation clearance in human intestinal microsomes at 1 uM after 30 to 60 mins by LC-MS/MS analysis in presence of UDP-glucuronosyltransferase; assay type: ADME, Intestine, Microsome
Outline: (§2)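 Alamethicin-activated pooled microsomes (HLM 150 donors; HKM 8; HIM 18). Drug at 1 μM final, preincubated 5 min at 37°C in 0.1 M phosphate pH 7.1 with 3.45 mM MgCl2, 1.15 mM EDTA, 115 μM saccharic acid lactone. Started with […] cofactor (5 mM final), 30–60 min. Cofactor-free controls. Parent depletion by LC-MS/MS, single-exponential k. Corrected by HLM-dialysis fu,inc. Duplicates; n=3 (HIM n=1).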

[6] = Ratio of unbound intrinsic glucuronidation clearance in human intestinal microsomes in presence of 1% bovine serum albumin to unbound intrinsic glucuronidation clearance in human intestinal microsomes in absence of bovine serum albumin; assay type: ADME, Intestine, Microsome; outline: as §1
[7] = Unbound intrinsic glucuronidation clearance in human kidney microsomes at 1 uM after 30 to 60 mins by LC-MS/MS analysis in presence of UDP-glucuronosyltransferase; assay type: ADME, microsome; outline: as §2
[8] = Renal clearance in human; assay type: ADME, organism-based, Kidney; conditions: in vivo
[9] = Unbound intrinsic glucuronidation clearance in human intestinal microsomes at 1 uM after 30 to 60 mins by LC-MS/MS analysis in presence of UDP-glucuronosyltransferase and 1% bovine serum albumin; assay type: ADME, Intestine, Microsome
[10] = molecular target: T1, UDP-glucuronosyltransferase 1A9; assay: Ratio of UGT1A9-mediated unbound intrinsic glucuronidation clearance in human intestinal microsomes to UGT1A9-mediated unbound intrinsic glucuronidation clearance in human liver microsomes at 1 uM; assay type: ADME
[11] = molecular target: T1, UDP-glucuronosyltransferase 1A9; assay: Ratio of UGT1A9-mediated unbound intrinsic glucuronidation clearance in human kidney microsomes to UGT1A9-mediated unbound intrinsic glucuronidation clearance in human intestinal microsomes at 1 uM in presence of 1% bovine serum albumin; assay type: ADME
[12] = molecular target: T1, UDP-glucuronosyltransferase 1A9; assay: Ratio of UGT1A9-mediated unbound intrinsic glucuronidation clearance in human intestinal microsomes to UGT1A9-mediated unbound intrinsic glucuronidation clearance in human liver microsomes at 1 uM in presence of 1% bovine serum albumin; assay type: ADME
[13] = Clearance in iv dosed human; assay type: ADME, organism-based; conditions: in vivo
[14] = tested on: Liver microsome; assay: Unbound intrinsic glucuronidation clearance in human liver microsomes at 1 uM after 30 to 60 mins by LC-MS/MS analysis in presence of UDP-glucuronosyltransferase; assay type: ADME; outline: as §2
[15] = molecular target: T1, UDP-glucuronosyltransferase 1A9; assay: Ratio of UGT1A9-mediated unbound intrinsic glucuronidation clearance in human kidney microsomes to UGT1A9-mediated unbound intrinsic glucuronidation clearance in human intestinal microsomes at 1 uM; assay type: ADME
[16] = molecular target: T1, UDP-glucuronosyltransferase 1A9; assay: Drug metabolism in human intestinal microsomes assessed as UGT1A9-mediated unbound intrinsic glucuronidation clearance at 1 uM after 30 to 60 mins by LC-MS/MS analysis; assay type: ADME, Intestine
[17] = Fraction unbound in human plasma
[18] = molecular target: T1, UDP-glucuronosyltransferase 1A9; assay: Ratio of UGT1A9-mediated unbound intrinsic glucuronidation clearance in human kidney microsomes to UGT1A9-mediated unbound intrinsic glucuronidation clearance in human liver microsomes at 1 uM; assay type: ADME
Outline: (§3)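 Unbound intrinsic clearance measured by substrate depletion in kidney and liver microsomes (1 μM drug, 0.1 M phosphate pH 7.1, 5 mM cofactor, 37°C, LC-MS/MS), without or with 1% BSA. Values scaled per g tissue; ratio taken as mean scaled kidney over mean scaled liver value.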

[19] = tested on: Liver microsome; assay: Fraction metabolized glucuronidation in human liver microsomes in presence of UDP-glucuronosyltransferase; assay type: ADME
[20] = Glucuronidation clearance in human liver microsomes; assay type: ADME
[21] = molecular target: T1, UDP-glucuronosyltransferase 1A9; assay: Ratio of UGT1A9-mediated unbound intrinsic glucuronidation clearance in human kidney microsomes to UGT1A9-mediated unbound intrinsic glucuronidation clearance in human liver microsomes at 1 uM in presence of 1% bovine serum albumin; assay type: ADME; outline: as §3
[22] = Fraction unbound in human kidney microsomes at 1 uM after 30 to 60 mins by LC-MS/MS analysis; assay type: ADME
[23] = Fraction unbound in human liver microsomes at 1 uM after 30 to 60 mins by LC-MS/MS analysis; assay type: ADME
[24] = molecular target: T1, UDP-glucuronosyltransferase 1A9; assay: Drug metabolism in human liver microsomes assessed as UGT1A9-mediated unbound intrinsic glucuronidation clearance at 1 uM after 30 to 60 mins by LC-MS/MS analysis in presence of 1% bovine serum albumin; assay type: ADME
[25] = Ratio of drug level blood to plasma in human; assay type: ADME; conditions: blood and plasma
[26] = molecular target: T1, UDP-glucuronosyltransferase 1A9; assay: Drug metabolism in human kidney microsomes assessed as UGT1A9-mediated unbound intrinsic glucuronidation clearance at 1 uM after 30 to 60 mins by LC-MS/MS analysis in presence of 1% bovine serum albumin; assay type: ADME
[27] = Fraction unbound in human intestinal microsomes at 1 uM after 30 to 60 mins by LC-MS/MS analysis; assay type: ADME, Intestine, Microsome
[28] = molecular target: T1, UDP-glucuronosyltransferase 1A9; assay: Drug metabolism in human kidney microsomes assessed as UGT1A9-mediated unbound intrinsic glucuronidation clearance at 1 uM after 30 to 60 mins by LC-MS/MS analysis; assay type: ADME
[29] = tested on: Liver microsome; assay: Fraction metabolized glucuronidation in human liver microsomes in presence of UDP-glucuronosyltransferase and bovine serum albumin; assay type: ADME
[30] = Fraction unbound in human liver microsomes at 1 uM after 30 to 60 mins by LC-MS/MS analysis in presence of 1% bovine serum albumin; assay type: ADME; conditions: liver microsomes
[31] = Glucuronidation clearance in human liver microsomes in presence of bovine serum albumin; assay type: ADME
[32] = tested on: Liver microsome; assay: Unbound intrinsic glucuronidation clearance in human liver microsomes at 1 uM after 30 to 60 mins by LC-MS/MS analysis in presence of UDP-glucuronosyltransferase and 1% bovine serum albumin; assay type: ADME

- Ratio [1]: 4.9
- CL free [2]: 1370 µL/min/mg
- CL free [3]: 3.13 mL/min/g
- CL free [4]: 0.292 mL/min/g
- CL free [5]: 11.8 µL/min/mg
- Ratio [6]: 4.7
- CL free [7]: 293 µL/min/mg
- CL renal [8]: 0.01 mL/min/kg
- CL free [9]: 57.8 µL/min/mg
- Ratio [10]: 0.078
- Ratio [11]: 14.8
- Ratio [12]: 0.128
- clearance [13]: 2.49 mL/min/kg
- CL free [14]: 78.2 µL/min/mg
- Ratio [15]: 15.4
- CL free [16]: 0.244 mL/min/g
- fraction unbound [17]: 0.01
- Ratio [18]: 1.2
- Drug metabolism [19]: 0.95
- CLhep predicted [20]: 3.97 mL/min/kg
- Ratio [21]: 1.89
- fraction unbound at 1 µM [22]: 0.91
- fraction unbound at 1 µM [23]: 0.83
- CL free [24]: 9.32 mL/min/g
- blood plasma ratio [25]: 0.6
- CL free [26]: 17.6 mL/min/g
- fraction unbound at 1 µM [27]: 0.71
- CL free [28]: 3.75 mL/min/g
- Drug metabolism [29]: 0.95
- fraction unbound at 1 µM [30]: 0.18
- CLhep predicted [31]: 3.97 mL/min/kg
- CL free [32]: 233 µL/min/mg
Compound: COc1c(C)c2c(c(O)c1C/C=C(\C)CCC(=O)O)C(=O)OC2 [MYCOPHENOLIC ACID]
